ChEMBL document CHEMBL1157729, “Structure-activity relationship and mechanism of action studies of manzamine analogues for the control of neuroinflammation and cerebral infections” (J Med Chem, 2010)
≈ marks a conversion by molar mass, not a printed value.

Legend:
Plasmodium falciparum [1] = assay: Antiplasmodial activity against chloroquine-sensitive Plasmodium falciparum D6 after 72 hrs by LDH assay; type: functional, organism-based; details: Plasmodium falciparum, D6, 72 h; read-out: IC50
Plasmodium falciparum [2] = assay: Antiplasmodial activity against chloroquine-resistant Plasmodium falciparum W2 after 72 hrs by LDH assay; type: functional, organism-based; details: Plasmodium falciparum, W2, 72 h; read-out: IC50
Vero [3] = assay: Cytotoxicity against african green monkey Vero cells up to 4.6 ug/mL after 48 hrs by neutral red assay; type: cell-based; details: chlorocebus sabaeus
Outline: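 Vero cells were seeded at 25,000 cells/well and incubated for 24 h, then exposed to serially diluted samples for 48 h. Viable cells were counted by Neutral Red assay, with doxorubicin as positive control. IC50 was taken from dose-response curves.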

[4] = test system: Mycobacterium tuberculosis; assay: Antimycobacterial activity against Mycobacterium tuberculosis H37Rv; type: functional, organism-based
Candida albicans = assay: Antifungal activity against Candida albicans ATCC 90028; type: functional, organism-based
Outline: (§1)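 Broth microdilution per modified CLSI method; samples serially diluted in 20% DMSO/saline, tested in duplicate; inocula set by OD630 of suspensions in incubation broth; growth read at 630 nm before and after incubation; amphotericin B drug control.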

Cryptococcus neoformans = assay: Antifungal activity against Cryptococcus neoformans ATCC 90113; type: functional, organism-based; outline: as §1
[5] = test system: Mycobacterium intracellulare; assay: Antimycobacterial activity against Mycobacterium intracellular ATCC 23068; type: functional, organism-based
Outline: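 Modified Franzblau method; samples serially diluted in 20% DMSO/saline, tested in duplicate; inoculum set by OD630; fluorescence read at 544ex/590em before and after incubation; ciprofloxacin drug control.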

[6] = Antineuroinflammatory activity in LPS-stimulated rat neonatal microglia assessed as inhibition of PMA-induced superoxide anion production preincubated 15 mins prior to PMA challenge measured after 70 mins; type: functional, cell-based
[7] = Antineuroinflammatory activity in LPS-stimulated rat neonatal microglia assessed as inhibition of PMA-induced TXB2 production preincubated 15 mins prior to PMA challenge measured after 70 mins; type: functional, cell-based
[8] = Antineuroinflammatory activity in LPS-stimulated rat neonatal microglia assessed as drug level causing 50% PMA-induced LDH release preincubated 15 mins prior to PMA challenge measured after 70 mins; type: functional
Outline: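 Neonatal rat microglia (2 × 10^5/well) primed with E. coli LPS 0.3 ng/mL for 17 h at 35.9 °C, washed with HBSS, given compound (0.01–10 μM) or DMSO 15 min, then PMA 1 μM; LDH read spectrophotometrically after 70 min; LDH50 relative to Triton X-100 (0.1%) release; duplicates.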

Vero [9] = assay: Cytotoxicity against african green monkey Vero cells after 48 hrs by neutral red assay; type: cell-based; details: chlorocebus sabaeus
Outline: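 Vero cells seeded at 25,000/well and grown 24 h, then exposed to serially diluted samples for 48 h. Viable cells measured by neutral red assay, with doxorubicin as positive control. IC50 taken from dose-response curves.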

Row | SMILES | IC50 (Plasmodium falciparum [1]) | IC50 (Plasmodium falciparum [2]) | Activity (Vero [3]) | MIC [4] | IC50 (Candida albicans) | IC50 (Cryptococcus neoformans) | IC50 [5] | IC50 [6] | IC50 [7] | Activity [8] | IC50 (Vero [9])
1 | CN1CCc2c([nH]c3ccccc23)C1C1=C[C@@]2(O)CC/C=C\CCCCN3CC[C@@H]1[C@]1(C[C@@H]4/C=C\CCCCN4[C@H]12)C3 (some centres undefined) | 0.31 µg/mL (≈ 0.547 µM) | 0.44 µg/mL (≈ 0.776 µM) | Non-toxic | > 64 µg/mL | > 20 µg/mL | 6 µg/mL (≈ 10.6 µM) | 0.7 µg/mL (≈ 1.23 µM) | > 10000 nM | 12200 nM | 8 µM | –
2 | COc1ccc2[nH]c3c(c2c1)CCNC3C1=C[C@@]2(O)CC/C=C\CCCCN3CC[C@@H]1[C@]1(C[C@@H]4/C=C\CCCCN4[C@H]12)C3 (some centres undefined) | 0.057 µg/mL (≈ 0.0978 µM) | 0.064 µg/mL (≈ 0.11 µM) | – | > 64 µg/mL | > 20 µg/mL | 2 µg/mL (≈ 3.43 µM) | 0.2 µg/mL (≈ 0.343 µM) | 2200 nM | 1650 nM | 3 µM | 0.2 µg/mL (≈ 0.343 µM)
3 | COc1ccc2[nH]c3c(C4=C[C@@]5(O)CC/C=C\CCCCN6CC[C@@H]4[C@]4(C[C@@H]7/C=C\CCCCN7[C@H]45)C6)nccc3c2c1 [6-METHOXYMANZAMINE A] | 0.028 µg/mL (≈ 0.0484 µM) | 0.058 µg/mL (≈ 0.1 µM) | – | > 64 µg/mL | 5 µg/mL (≈ 8.64 µM) | 3 µg/mL (≈ 5.18 µM) | 0.8 µg/mL (≈ 1.38 µM) | 100 nM | 110 nM | >10 µM | 0.5 µg/mL (≈ 0.864 µM)
4 | O=[N+]([O-])c1ccc2[nH]c3c(C4=C[C@@]5(O)CC/C=C\CCCCN6CC[C@@H]4[C@]4(C[C@@H]7/C=C\CCCCN7[C@H]45)C6)nccc3c2c1 [6-NITROMANZAMINE A] | 0.018 µg/mL (≈ 0.0303 µM) | 0.028 µg/mL (≈ 0.0472 µM) | – | 1.6 µg/mL (≈ 2.69 µM) | > 20 µg/mL | 2.5 µg/mL (≈ 4.21 µM) | 0.15 µg/mL (≈ 0.253 µM) | – | – | – | 270 µg/mL (≈ 455 µM)
5 | CC(=O)Oc1cccc2c1[nH]c1c(C3=C[C@@]4(O)CC/C=C\CCCCN5CC[C@@H]3[C@]3(C[C@@H]6/C=C\CCCCN6[C@H]34)C5)nccc12 [8-ACETOXYMANZAMINE A] | 0.029 µg/mL (≈ 0.0478 µM) | – | – | – | – | – | – | – | – | – | 670 µg/mL (≈ 1100 µM)
6 | CCCCn1c2ccccc2c2ccnc(C3=C[C@@]4(O)CC/C=C\CCCCN5CC[C@@H]3[C@]3(C[C@@H]6/C=C\CCCCN6[C@H]34)C5)c21 [9-N-BUTYLMANZAMINE A] | 0.33 µg/mL (≈ 0.546 µM) | 1.3 µg/mL (≈ 2.15 µM) | – | 128 µg/mL (≈ 212 µM) | > 20 µg/mL | > 20 µg/mL | > 20 µg/mL | 120 nM | 400 nM | >10 µM | 2 µg/mL (≈ 3.31 µM)
7 | CCn1c2ccccc2c2ccnc(C3=C[C@@]4(O)CC/C=C\CCCCN5CC[C@@H]3[C@]3(C[C@@H]6/C=C\CCCCN6[C@H]34)C5)c21 [9-N-ETHYLMANZAMINE A] | 0.14 µg/mL (≈ 0.243 µM) | 0.47 µg/mL (≈ 0.815 µM) | – | > 128 µg/mL | 20 µg/mL (≈ 34.7 µM) | 10 µg/mL (≈ 17.3 µM) | 0.5 µg/mL (≈ 0.867 µM) | 9700 nM | > 10000 nM | >10 µM | 1.5 µg/mL (≈ 2.6 µM)
8 | CC(C)CCn1c2ccccc2c2ccnc(C3=C[C@@]4(O)CC/C=C\CCCCN5CC[C@@H]3[C@]3(C[C@@H]6/C=C\CCCCN6[C@H]34)C5)c21 [9-N-ISOPENTYLMANZAMINE A] | 2.3 µg/mL (≈ 3.72 µM) | 3.8 µg/mL (≈ 6.14 µM) | Non-toxic | 128 µg/mL (≈ 207 µM) | > 20 µg/mL | > 20 µg/mL | 6.5 µg/mL (≈ 10.5 µM) | 3200 nM | 3200 nM | >10 µM | –
